According to ChEMBL document CHEMBL1153749, “Flavonoids from the heartwood of the Thai medicinal plant Dalbergia parviflora and their effects on estrogenic-responsive human breast cancer cells” (2009):
Active and inactive are the calls of the source. The calls are words filed in the database; no cut-off is given here.

Tests used:
Format in all cases: functional
[1] = tested on: T47D; experiment: Estrogenic activity in human T47D cells assessed as drug level causing stimulation of cell proliferation equivalent to 10 pM estradiol after 96 hrs by alamar blue assay
Outline: (§1)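 Cells seeded at 10^4 per well in phenol red-free RPMI with 5% DCC-treated FBS. Compounds added in DMSO (vehicle control 1% DMSO) for 96 h at 37 °C, 5% CO2, with serial estradiol dilutions run alongside. Alamar Blue for 3 h, fluorescence ex 530/em 590 nm. Estradiol-equivalent concentration fitted by linear regression from at least five concentrations in quadruplicate.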

[2] = tested on: MCF7; experiment: Estrogenic activity in human MCF7 cells assessed as drug level causing stimulation of cell proliferation equivalent to 100 pM estradiol after 96 hrs by alamar blue assay; outline: as §1
[3] = tested on: T47D; experiment: Estrogenic activity in human T47D cells assessed as drug level causing stimulation of cell proliferation equivalent to 100 pM estradiol after 96 hrs by alamar blue assay; outline: as §1
[4] = tested on: MCF7; experiment: Estrogenic activity in human MCF7 cells assessed as drug level causing stimulation of cell proliferation equivalent to 10 pM estradiol after 96 hrs by alamar blue assay; outline: as §1
[5] = tested on: MCF7; experiment: Estrogenic activity in luciferase transfected human MCF7 cells assessed as drug level causing stimulation of cell proliferation equivalent to 10 pM estradiol by luciferase reporter gene assay
Outline: (§2)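 Reporter assay in MCF-7 or T47D cells transiently transfected with luciferase. Compounds tested from 0.01 to 10 µM. Luciferase induction is expressed as the compound concentration equivalent to the 10 or 100 pM estradiol response. Values come from linear regression over at least five concentrations in quadruplicate.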

[6] = tested on: MCF7; experiment: Estrogenic activity in luciferase transfected human MCF7 cells assessed as drug level causing stimulation of cell proliferation equivalent to 100 pM estradiol by luciferase reporter gene assay; outline: as §2
[7] = tested on: T47D; experiment: Estrogenic activity in luciferase transfected human T47D cells assessed as drug level causing stimulation of cell proliferation equivalent to 10 pM estradiol by luciferase reporter gene assay; outline: as §2
[8] = tested on: T47D; experiment: Estrogenic activity in luciferase transfected human T47D cells assessed as drug level causing stimulation of cell proliferation equivalent to 100 pM estradiol by luciferase reporter gene assay; outline: as §2

SMILES | Activity [1] | Activity [2] | Activity [3] | Activity [4] | Activity [5] | Activity [6] | Activity [7] | Activity [8]
COc1ccc(-c2coc3cc(O)ccc3c2=O)c(OC)c1 [2'-METHOXYFORMONETIN] | 0.01 µM | 5.2 µM | 1.7 µM | 0.3 µM | >100 µM | >100 µM | 1.8 µM | 6.2 µM
COc1cc(O)ccc1-c1coc2cc(O)cc(O)c2c1=O [THERALIN] | 1.7 µM | >100 µM | >100 µM | 0.6 µM | 0.01 µM | 0.4 µM | >100 µM | >100 µM
COc1ccc(-c2coc3cc(O)cc(O)c3c2=O)cc1 [BIOCHANIN] | 0.3 µM | 3.8 µM | 0.5 µM | 0.3 µM | >100 µM | >100 µM | 0.01 µM | 0.01 µM
O=C1c2c(O)cc(O)cc2O[C@H](c2ccccc2)[C@H]1O | inactive | inactive | inactive | inactive | inactive | inactive | inactive | inactive
COc1ccc(-c2coc3cc(O)cc(O)c3c2=O)c(OC)c1 | 0.4 µM | 19.6 µM | >100 µM | 3.2 µM | >100 µM | >100 µM | 1.8 µM | 3.1 µM
COc1cc(O)c(-c2coc3cc(O)cc(O)c3c2=O)cc1O [KHRINONE B] | >100 µM | >100 µM | >100 µM | >100 µM | >100 µM | >100 µM | >100 µM | >100 µM
O=C1C[C@@H](c2ccc(O)cc2)Oc2cc(O)cc(O)c21 [NARINGENIN] | 0.09 µM | 0.7 µM | 1.6 µM | 0.2 µM | 1.7 µM | 2.6 µM | 0.01 µM | 5.8 µM
O=c1c(-c2ccc(O)cc2)coc2cc(O)cc(O)c12 [GENISTEIN] | 0.01 µM | 0.11 µM | 0.08 µM | 0.01 µM | 0.01 µM | 0.01 µM | 0.01 µM | 0.6 µM
